Test results published in ChEMBL document CHEMBL3784973, “A Parallel Synthesis Approach to the Identification of Novel Diheteroarylamide-Based Compounds Blocking HIV Replication: Potential Inhibitors of HIV-1 Pre-mRNA Alternative Splicing” (J Med Chem, 2016).
The source made the active and inactive calls. No cut-off for these calls is given here.

Legend:
[1] = system: Human immunodeficiency virus 1; assay: Antiviral activity against HIV1 NL4-3 infected in GFP-positive human CEM cells expressing CD4+,CXCR4 and CCR5 at 2 uM after 3 days by flow cytometric analysis; assay type: functional, organism-based; details: CCRF-CEM
Summary of the method: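 Library screen of HIV-1 spread in CEM-GXR cells cocultured with 1% HIV-1NL4-3-infected (GFP+) cells. Cells were grown in RPMI-1640 with 10% FCS and penicillin-streptomycin, and selected with G418 and hygromycin B during propagation. Compound at final 2 μM in DMSO was added right after inoculation. Infection was read by flow cytometry of GFP.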

[2] = system: Human immunodeficiency virus 1; assay: Antiviral activity against HIV1 3B infected in GFP-positive human CEM cells expressing CD4+,CXCR4 and CCR5 assessed as number of infected cells at 1 uM after 3 days; assay type: functional, CCRF-CEM
Summary of the method: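 CEM-GXR cells (CD4+ T-cell line, Tat-driven LTR-GFP reporter) infected by coculture with 1% HIV-1IIIB-infected cells. Serial dilutions 62.5 nM–16 μM added at inoculation. GFP-positive (infected) cells counted 3 days post-infection. Three independent experiments.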

[3] = Cytotoxicity against GFP-positive human CEM cells expressing CD4+,CXCR4 and CCR5 assessed as cell viability at 16 uM after 24 hrs by Guava viacount assay; assay type: cell-based, CCRF-CEM; details: read-out: Activity
Summary of the method: (§1)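 Uninfected CEM-GXR cells were incubated 24 h with serial dilutions from 62.5 nM to 16 μM final. Viability was read by Guava ViaCount (dye permeability staining with forward scatter gating) as % viable cells. Three independent experiments.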

[4] = Cytotoxicity against GFP-positive human CEM cells expressing CD4+,CXCR4 and CCR5 assessed as cell viability at 1 uM after 24 hrs by Guava viacount assay; assay type: cell-based, CCRF-CEM; details: read-out: Activity; summary of the method: as §1
[5] = Cytotoxicity against GFP-positive human CEM cells expressing CD4+,CXCR4 and CCR5 assessed as cell viability at 4 uM after 24 hrs by Guava viacount assay; assay type: cell-based, CCRF-CEM; details: read-out: Activity; summary of the method: as §1
[6] = Cytotoxicity against GFP-positive human CEM cells expressing CD4+,CXCR4 and CCR5 assessed as cell viability at 8 uM after 24 hrs by Guava viacount assay; assay type: cell-based, CCRF-CEM; details: read-out: Activity; summary of the method: as §1
[7] = system: Human immunodeficiency virus 1; assay: Antiviral activity against subtype B X4 tropic HIV1 3B infected in GFP-positive human CEM cells expressing CD4+,CXCR4 and CCR5 after 3 days; assay type: functional, organism-based; details: Human immunodeficiency virus 1, 3B, CCRF-CEM, 72 h
Summary of the method: (§2)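 Infected CEM-GXR GFP-reporter cells were exposed to increasing compound concentrations. GFP-positive cells were measured by flow cytometry 3 days after infection. EC50 came from nonlinear regression of the inhibition curves. Mean of three independent determinations.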

[8] = Cytotoxicity against GFP-positive human CEM cells expressing CD4+,CXCR4 and CCR5 assessed as cell viability at after 24 hrs by Guava viacount assay; assay type: cell-based, CCRF-CEM
Summary of the method: (§3)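 For viability, CEM-GXR cells were incubated 24 h with compound at 0.5–100 μM. Guava ViaCount flow assay used DNA-binding dye permeability plus forward scatter to exclude nuclei and debris. Values are % viable cells (±SEM, three independent experiments), and CC50 is the concentration killing 50% of host cells.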

[9] = Therapeutic index, ratio of CC50 for GFP-positive human CEM cells expressing CD4+,CXCR4 and CCR5 to EC50 for […] HIV1 E00443 reverse transcriptase D67N/K70R/Y115F/Q151M/M184V/K219Q mutant infected in GFP-positive human CEM cells expressing CD4+,CXCR4 and CCR5; assay type: cell-based; details: ccrf-cem, read-out: TI
[10] = Therapeutic index, ratio of CC50 for GFP-positive human CEM cells expressing CD4+,CXCR4 and CCR5 to EC50 for INI-resistant HIV1 isolate 11845 harboring integrase G140S/Q148H mutant infected in GFP-positive human CEM cells expressing CD4+,CXCR4 and CCR5; assay type: cell-based; details: ccrf-cem, read-out: TI
[11] = Therapeutic index, ratio of CC50 for GFP-positive human CEM cells expressing CD4+,CXCR4 and CCR5 to EC50 for HIV1 3B infected in GFP-positive human CEM cells expressing CD4+,CXCR4 and CCR5; assay type: cell-based, CCRF-CEM; details: read-out: TI
Summary of the method: (§4)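 Reporter CEM-GXR T cells (Tat-driven LTR-GFP cassette; RPMI-1640, 10% FCS, penicillin-streptomycin) were infected by coculture with 1% HIV-infected GFP-positive cells. Compound in DMSO was added after inoculation. Infected cells were counted by flow cytometry for GFP at day 3, and EC50 was taken from nonlinear regression. CC50 came from Guava ViaCount viability after 24 h at 0.5–100 μM. Index = CC50/EC50.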

[12] = system: Human immunodeficiency virus 1; assay: Antiviral activity against […]-resistance HIV1 E00443 harboring reverse transcriptase D67N/K70R/Y115F/Q151M/M184V/K219Q mutant infected in GFP-positive human CEM cells expressing CD4+,CXCR4 and CCR5 after 3 days; assay type: functional, organism-based; details: Human immunodeficiency virus 1, E00443, CCRF-CEM, 72 h
[13] = system: Human immunodeficiency virus 1; assay: Antiviral activity against PI-resistant HIV1 isolate 2948 harboring protease G48V/L90M mutant infected in GFP-positive human CEM cells expressing CD4+,CXCR4 and CCR5 after 3 days; assay type: functional, organism-based; details: Human immunodeficiency virus 1, isolate 2948, CCRF-CEM, 72 h
[14] = Therapeutic index, ratio of CC50 for GFP-positive human CEM cells expressing CD4+,CXCR4 and CCR5 to EC50 for HIV1 97USSN54 infected in GFP-positive human CEM cells expressing CD4+,CXCR4 and CCR5; assay type: cell-based, CCRF-CEM; details: read-out: TI; summary of the method: as §4
[15] = Cytotoxicity against GFP-positive human CEM cells expressing CD4+,CXCR4 and CCR5 assessed as cell viability at 100 uM after 24 hrs by Guava viacount assay (reference value: 98%); assay type: cell-based, CCRF-CEM; details: read-out: Activity; summary of the method: as §3
[16] = system: Human immunodeficiency virus 1; assay: Antiviral activity against INI-resistant HIV1 isolate 11845 harboring integrase G140S/Q148H mutant infected in GFP-positive human CEM cells expressing CD4+,CXCR4 and CCR5 after 3 days; assay type: functional, organism-based; details: Human immunodeficiency virus 1, isolate 11845, CCRF-CEM, 72 h
[17] = system: Human immunodeficiency virus 1; assay: Antiviral activity against subtype A R5 tropic HIV1 97USSN54 infected in GFP-positive human CEM cells expressing CD4+,CXCR4 and CCR5 after 3 days; assay type: functional, organism-based; details: Human immunodeficiency virus 1, 97USSN54, CCRF-CEM, 72 h; summary of the method: as §2
[18] = system: Human immunodeficiency virus 1; assay: Antiviral activity against maraviroc-resistant HIV1 BAL R5 harboring envelop V3 A19T/L20F/T22A/E25D/126V mutant infected in GFP-positive human CEM cells expressing CD4+,CXCR4 and CCR5 after 3 days; assay type: functional, organism-based; details: ccrf-cem
[19] = Therapeutic index, ratio of CC50 for GFP-positive human CEM cells expressing CD4+,CXCR4 and CCR5 to EC50 for maraviroc-resistant HIV1 BAL R5 harboring envelop V3 A19T/L20F/T22A/E25D/126V mutant infected in GFP-positive human CEM cells expressing CD4+,CXCR4 and CCR5; assay type: cell-based; details: ccrf-cem, read-out: TI
[20] = Therapeutic index, ratio of CC50 for GFP-positive human CEM cells expressing CD4+,CXCR4 and CCR5 to EC50 for HIV1 isolate 2948 harboring protease G48V/L90M mutant infected in GFP-positive human CEM cells expressing CD4+,CXCR4 and CCR5; assay type: cell-based; details: ccrf-cem, read-out: TI

Row | SMILES | antiviral activity call (active/inactive) [1] | Activity [2] | viability at 24 h, 16 µM [3] | viability at 24 h, 1 µM [4] | viability at 24 h, 4 µM [5] | viability at 24 h, 8 µM [6] | EC50 [7] | further results
1 | COCCOc1ccncc1C(=O)Nc1nsc2ccc([N+](=O)[O-])cc12 | Active |  |  |  |  |  |  | 
2 | Cc1c2ccnc(Cl)c2cc2c3cn(C)ccc-3nc12 |  | 17.7% | 11.9% | 85.5% | 33.2% | 19.9% |  | 
3 | Nc1nc(=O)n([C@@H]2CS[C@H](CO)O2)cc1F [EMTRICITABINE] |  |  |  |  |  |  | 40 nM | 
4 | COCCOc1cc(=O)n(C)cc1C(=O)Nc1nsc2ccc([N+](=O)[O-])cc12 | Active |  |  |  |  |  |  | 
5 | Cn1ccc(=O)c(C(=O)Nc2nsc3ccc([N+](=O)[O-])cc23)c1 | Active | 18.4% | 78.7% | 89.6% | 81.5% | 80.9% | 600 nM | CC50 at 24 h [8]: > 100000 nM; selectivity ratio [9]: > 77; selectivity ratio [10]: > 66; selectivity ratio [11]: > 166; EC50 [12]: 1300 nM; EC50 [13]: 1400 nM; selectivity ratio [14]: > 111; viability at 24 h, 100 µM [15]: 68.8%; EC50 [16]: 1500 nM; EC50 [17]: 900 nM; EC50 [18]: 900 nM; selectivity ratio [19]: > 111; selectivity ratio [20]: > 71
6 | COc1cc(C(=O)Nc2nsc3ccc([N+](=O)[O-])cc23)ccn1 | Active |  |  |  |  |  |  | 
